Results from different studies.
Each line is one published result; the experiments were not run side by side.
ABL1: Tyrosine-protein kinase ABL1 (ABL1, Homo sapiens, UniProt P00519)

| SMILES | target | assay | setting | endpoint | result |
| --- | --- | --- | --- | --- | --- |
| C#Cc1n[nH]c2c(-c3cn([C@@H](C)c4ccccc4)c(=O)[nH]c3=O)cc(F)cc12 | ABL1 | enzyme activity, inhibitor | 0.1 µM | inhibition | -2.2% |
| Nc1ncc(-c2nc(N3CCOCC3)nc(N3CCOCC3)n2)c(C(F)F)n1 | Tyrosine-protein kinase ABL1, non-phosphorylated (ABL1, Homo sapiens, UniProt P00519, F317I) | binding, competition with immobilised ligand | 10 µM | remaining binding | 84% |
| Cn1cc(-c2cccc(N3CCc4c(sc5c4CC(C)(C)C5)C3=O)c2CO)cc(Nc2ccncn2)c1=O | ABL1 | enzyme activity, inhibitor | 1 µM | inhibition | -1% |
| O=c1[nH]c2ccccc2n1C1CCN(Cc2ccc(-c3[nH]c4cc5ncnc5cc4nc3-c3ccccc3)cc2)CC1 | ABL1 | cell-free assay | 0.5 µM | remaining signal | 98.2% |
| N#CC1(c2ccccn2)CCN(Cc2cc(C(=O)O)c(=O)n3ccccc23)CC1 | Tyrosine-protein kinase ABL1, phosphorylated (ABL1, Homo sapiens, UniProt P00519, H396P) | cell-free assay, competition with immobilised ligand | 1 µM | remaining binding | 91% |
| C#Cc1n[nH]c2c(-c3cn([C@@H](C)c4ccccn4)c(=O)[nH]c3=O)cc(F)cc12 | ABL1 | enzyme activity, inhibitor | 0.1 µM | inhibition | -3.6% |
| Cc1nn(C)cc1-c1nc2c(N3CCN(Cc4ccc(Cl)cc4)CC3)c(Cl)cnc2[nH]1 | Tyrosine-protein kinase ABL1, phosphorylated (ABL1, Homo sapiens, UniProt P00519, Q252H) | binding, competition with immobilised ligand | 1 µM | remaining binding | 84% |
| Cn1cc(-c2cc(F)cc(N3CCn4c(cc5c4CCCC5)C3=O)c2CO)cc(Nc2ccc(N3CCN(C4COC4)CC3)cn2)c1=O | Tyrosine-protein kinase ABL1 (ABL1, Homo sapiens, UniProt P00519, Y253F) | enzyme activity, inhibitor | 0.1 µM | inhibition | 3% |
| O=C(Nc1cccnn1)N1CCN([C@@H]2CCOc3cc(C(F)(F)F)ccc32)CC1 | ABL1 | enzyme activity, inhibitor | 20 µM | inhibition | -3% |
| Cn1cncc1[C@@](O)(COc1ccc(C#N)cc1-c1ccc(OC(F)(F)F)cc1)c1ccc(C#N)cc1 | Tyrosine-protein kinase ABL1, non-phosphorylated (ABL1, Homo sapiens, UniProt P00519, Q252H) | cell-free assay, competition with immobilised ligand | 1 µM | remaining binding | 76% |
